From ChEMBL document CHEMBL1131470, “Inhibition of human O6-alkylguanine-DNA alkyltransferase and potentiation of the cytotoxicity of chloroethylnitrosourea by 4(6)-(benzyloxy)-2,6(4)-diamino-5-(nitro or nitroso)pyrimidine derivatives and analogues” (J Med Chem, 1998)

Tests used:
[1] = tested on: HeLa; assay: The compound was tested for its ability to enhance the cytotoxicity of ACNU toward HeLa S3 cells at 0.1 uM dose; type: functional, Homo sapiens
Procedure, shortened: (§1)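 HeLa S3 cervical tumour cells (AGAT activity 418 fmol/mg protein) pretreated with test compound for 2 h at 0.01, 0.1, 1 or 10 μM, then exposed to increasing ACNU concentrations. Cytotoxicity measured by a previously reported method. Dose-modifying factor = IC50 for ACNU alone divided by IC50 for compound pretreatment followed by ACNU.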

[2] = The compound was tested for its ability to enhance the cytotoxicity of ACNU toward HeLa S3 cells at 10 uM dose; 'b' means toxicity appeared at this dose; type: cell-based; settings: human; procedure, shortened: as §1
[3] = tested on: HeLa; assay: The compound was tested for its ability to enhance the cytotoxicity of ACNU toward HeLa S3 cells at 1 uM dose; type: functional, Homo sapiens; procedure, shortened: as §1
[4] = tested on: HeLa; assay: The compound was tested for its ability to enhance the cytotoxicity of ACNU toward HeLa S3 cells at 0.01 uM dose; type: functional, Homo sapiens; procedure, shortened: as §1
[5] = target: T1, Methylated-DNA--protein-cysteine methyltransferase (Homo sapiens, UniProt P16455); assay: In vitro inhibitory activity against human O6-alkylguanine-DNA alkyltransferase (AGAT)
T1 sequence (P16455 whole entry): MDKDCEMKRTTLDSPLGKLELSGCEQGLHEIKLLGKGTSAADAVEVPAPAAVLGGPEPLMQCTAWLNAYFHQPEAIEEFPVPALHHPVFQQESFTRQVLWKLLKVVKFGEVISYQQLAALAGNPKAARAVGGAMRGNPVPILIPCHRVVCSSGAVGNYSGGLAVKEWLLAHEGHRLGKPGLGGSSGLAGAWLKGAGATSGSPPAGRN

[6] = tested on: HeLa; assay: The compound was tested for its ability to enhance the cytotoxicity of ACNU toward HeLa S3 cells at 10 uM dose; type: functional, Homo sapiens
Procedure, shortened: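 HeLa S3 cervical tumour cells (AGAT activity 418 fmol/mg protein) pretreated 2 h with test compound […], then exposed to increasing ACNU concentrations. Dose-modifying factor = IC50 for ACNU alone divided by IC50 for compound pretreatment followed by ACNU.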

| IC50 [5] | SMILES | Dose-modifying factor [1] | Dose-modifying factor [2] | Dose-modifying factor [3] | Dose-modifying factor [4] | Dose-modifying factor [6] |
| --- | --- | --- | --- | --- | --- | --- |
| – | Nc1nc(N)c([N+](=O)[O-])c(OCc2ccccn2)n1 | 1 | Toxicity appeared at this dose | 1 | – | – |
| 0.13 µM | Nc1nc(N)c(N=O)c(OCc2ccccc2)n1 | 4.3 | – | 8.8 | 1.2 | – |
| – | Nc1nc(N)c([N+](=O)[O-])c(OCc2ccccc2)n1 | 1.2 | Toxicity appeared at this dose | 4 | – | – |
| – | Nc1nc(N)c([N+](=O)[O-])c(OCc2cccnc2)n1 | 1.2 | Toxicity appeared at this dose | 3.6 | – | – |
| – | Nc1nc(N)c([N+](=O)[O-])c(OCc2cccc(F)c2)n1 | 1.2 | Toxicity appeared at this dose | 4.8 | – | – |
| – | Nc1nc(N)c([N+](=O)[O-])c(OCc2ccc(F)cc2)n1 | 1.5 | Toxicity appeared at this dose | 5.1 | – | – |
| – | Nc1nc(N)c([N+](=O)[O-])c(OCc2ccccc2F)n1 | 1 | Toxicity appeared at this dose | 1.1 | – | – |
| – | Nc1nc(N)c(N=O)c(OCc2ccc(F)cc2)n1 | 5.8 | Toxicity appeared at this dose | 9.2 | 1.4 | – |
| 170 µM | Nc1cc(OCc2ccccc2)nc(N)n1 | – | – | – | – | 1 |
| – | Nc1nc(N)c(N=O)c(OCc2ccncc2)n1 | 2.9 | Toxicity appeared at this dose | 7.3 | 1 | – |
| – | Nc1nc(N)c([N+](=O)[O-])c(OCc2ccncc2)n1 | 1.2 | Toxicity appeared at this dose | 3.9 | – | – |
| – | Nc1nc(OCc2ccccc2)c2nc[nH]c2n1 [6-O-BENZYLGUANINE] | 1.3 | – | 4.4 | – | 7.6 |
